# Experimental data collected from several papers.
# Compare with care: the assays were run in different laboratories.
# Target: Serine/threonine-protein kinase PAK 1 (PAK1, Homo sapiens, UniProt Q13153)
Compound,read-out,mode,technique,tested at,quantity,result
Cc1ccc(Nc2nccc(N(C)c3ccc4c(C)n(C)nc4c3)n2)cc1S(N)(=O)=O,cell-free assay,inhibitor,,0.5 µM,remaining signal,89.1%
CC(C)(C)c1nc(-c2cccc(NS(=O)(=O)c3c(F)cccc3F)c2F)c(-c2ccnc(N)n2)s1,enzyme activity,inhibitor,radiometric,1 µM,remaining activity,91%
CCOCCn1cc(C(=O)Nc2ccc(-n3nc(-c4cccnc4)cc3C(F)(F)F)cn2)ccc1=O,cell-free assay,,competition with immobilised ligand,1 µM,remaining binding,96%
Cc1cc(NC(=O)c2cccc3cc(-c4cccc5[nH]nc(N)c45)ccc23)ccc1F,enzyme activity,inhibitor,,0.1 µM,activity vs control,94%
Nc1ncnc2occ(-c3ccc(NC(=O)Nc4cc(C(F)(F)F)ccc4F)cc3)c12,cell-free assay,inhibitor,,20 µM,remaining signal,41%
Cc1ccc(NC(=O)c2ccc(C)c(C(F)(F)F)c2)cc1C#Cc1nn(C2CCC(O)CC2)c2ncnc(N)c12 (stereo not shown),cell-free assay,,,10 µM,remaining signal,87%
Nc1cnc(N2CCc3cc(S(=O)(=O)Nc4c(F)cc(Cl)cc4F)cc(N4CCCC4=O)c32)nc1,cell-free assay,,competition with immobilised ligand,1 µM,remaining binding,89%
COc1cc2ncnc(Nc3ccc(Oc4ccccc4)c(C)c3C)c2cc1OC,enzyme activity,inhibitor,,1 µM,inhibition,5%
CS(=O)(=O)N1CCCC(NC(=O)[C@H](CCC2CCCCC2)NC(=O)c2ccc(CNC(=O)c3cnc4ccccn34)cc2)C1 (stereo partly shown),cell-free assay,,competition with immobilised ligand,0.1 µM,remaining binding,82%
CC(C)(O)[C@H]1CC[C@H](Nc2ccc3ncc(-c4cccc(C(F)(F)F)c4)n3n2)CC1,enzyme activity,inhibitor,,1 µM,remaining activity,92.7%
CN(C)C1CCN(CC#Cc2nn(C3CCCC3)c3nc(NCc4ccccc4)ncc23)C1 (stereo not shown),enzyme activity,inhibitor,FRET,1 µM,inhibition,4%
Cc1sc(C(=O)NC2COC2)cc1-n1cc(NC(=O)Nc2c(F)cccc2Cl)cn1,enzyme activity,inhibitor,,10 µM,remaining activity,104%
COc1ccc2c(c1)O[C@H](c1ccc(OC)c(OC)c1)C[C@@H]2NC(=O)C1(c2ccc3c(c2)OC(F)(F)O3)CC1,cell-free assay,,competition with immobilised ligand,1 µM,remaining binding,100%
O=C1NC(=O)c2cc(Nc3ccc(F)cc3)c(Nc3ccc(F)cc3)cc21,cell-free assay,,,0.5 µM,remaining signal,95.5%
CS(=O)(=O)Nc1cccc(-c2csc(NC(=O)CSc3nc4nccnc4c(=O)n3CCc3ccccc3)n2)c1,enzyme activity,inhibitor,,10 µM,inhibition,-2%
CCc1ccccc1C(=O)Nc1n[nH]c2c(C)c(F)c(C3C(C#N)=C(C)N(C)C(C)=C3C#N)cc12,cell-free assay,,competition with immobilised ligand,1 µM,remaining binding,82%
O=C(Nc1cnn(-c2csc(C(=O)NC3COC3)c2)c1)Nc1ccccc1Cl,enzyme activity,inhibitor,,5 µM,remaining activity,106%
COc1cc2ncnc(Nc3ccc(F)c(Cl)c3)c2cc1OCCCN1CCOCC1,cell-free assay,,,0.5 µM,remaining signal,104%
Cc1c(C(=O)O)cc(-c2ccc(C3CCNCC3)cc2)c2ccc(-c3ccc(C(F)(F)F)cc3)cc12,cell-free assay,,competition with immobilised ligand,1 µM,remaining binding,100%
